Reference: ChEMBL document CHEMBL1177701, “Synthesis, biological evaluation, and structure-activity relationships of dithiolethiones as inducers of cytoprotective phase 2 enzymes” (J Med Chem, 2010)
Calls of active or inactive are those of the source. The calls are words filed in the database; no cut-off is given here.

Columns and labels:
Rattus norvegicus [1] = assay: Ex vivo induction of GST in Sprague-Dawley rat bladder at 7.5 umol/kg/day, po for 10 days measured on day 11 relative to control; type: functional
Summary of the method: (§1)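 Female Sprague-Dawley rats, 6 per group, gavaged with compound at 7.5 µmol/kg/day or soya oil for 10 days and killed on day 11. Bladder homogenized in ice-cold 0.2% Triton X-100 and cleared by centrifugation. NQO1 activity measured by the Ernster method, GST by the Habig method. Reported as treated/control mean ± SEM, ANOVA with Student-Newman-Keuls test.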

Rattus norvegicus [2] = assay: Ex vivo induction of NQO1 in Sprague-Dawley rat bladder at 7.5 umol/kg/day, po for 10 days measured on day 11 relative to control; type: functional; summary of the method: as §1
[3] = Dissociation constant, pKa of the compound; type: physicochemical
Rattus norvegicus [4] = assay: Ex vivo induction of NQO1 in Sprague-Dawley rat ileum at 7.5 umol/kg/day, po for 10 days measured on day 11 relative to control; type: functional
Summary of the method: (§2)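 Organs taken from the same rats used for the bladder study: female Sprague-Dawley, compound at 7.5 µmol/kg/day by gavage or soya oil for 10 days, killed on day 11. GI contents rinsed out under cold water and tissues stored at −80°C. Homogenized in 0.2% Triton X-100 and centrifuged. Supernatant NQO1 activity measured by the Ernster method, expressed as treated/control.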

Rattus norvegicus [5] = assay: Ex vivo induction of NQO1 in Sprague-Dawley rat stomach at 7.5 umol/kg/day, po for 10 days measured on day 11 relative to control; type: functional; summary of the method: as §2
Rattus norvegicus [6] = assay: Ex vivo induction of NQO1 in Sprague-Dawley rat colon at 7.5 umol/kg/day, po for 10 days measured on day 11 relative to control; type: functional; summary of the method: as §2
Rattus norvegicus [7] = assay: Ex vivo induction of NQO1 in Sprague-Dawley rat duodenum at 7.5 umol/kg/day, po for 10 days measured on day 11 relative to control; type: functional; summary of the method: as §2
Rattus norvegicus [8] = assay: Ex vivo induction of NQO1 in Sprague-Dawley rat kidney at 7.5 umol/kg/day, po for 10 days measured on day 11 relative to control; type: functional; summary of the method: as §2
Rattus norvegicus [9] = assay: Ex vivo induction of NQO1 in Sprague-Dawley rat liver at 7.5 umol/kg/day, po for 10 days measured on day 11 relative to control; type: functional; summary of the method: as §2
Rattus norvegicus [10] = assay: Ex vivo induction of NQO1 in Sprague-Dawley rat lung at 7.5 umol/kg/day, po for 10 days measured on day 11 relative to control; type: functional; summary of the method: as §2
Rattus norvegicus [11] = assay: Ex vivo induction of NQO1 in Sprague-Dawley rat jejunum at 7.5 umol/kg/day, po for 10 days measured on day 11 relative to control; type: functional; summary of the method: as §2
NBT2 [12] = assay: Induction of GST-mu protein expression in rat NBT2 cells after 24 hrs by Western blot analysis; type: functional, cell-based
Summary of the method: (§3)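 NBT-II rat bladder carcinoma cells grown in MEM with 10% FBS. Plated overnight, then exposed to compound at 25 or 50 µM for 24 h, with 0.1% DMSO final. Cells trypsinized, lysed with 1 mM PMSF and sonicated. 25-40 µg protein taken for Western blot, GAPDH as loading control. At least two experiments.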

NBT2 [13] = assay: Induction of GST-alpha protein expression in rat NBT2 cells after 24 hrs by Western blot analysis; type: functional, cell-based; summary of the method: as §3
Rattus norvegicus [14] = assay: Ex vivo induction GST-alpha protein expression in Sprague-Dawley rat bladder at 7.5 umol/kg/day, po for 10 days measured on day 11 by Western blot analysis; type: functional, organism-based
Summary of the method: (§4)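 Female Sprague-Dawley rats, 3 per group, gavaged once daily with compound at 7.5 µmol/kg or soya oil vehicle for 10 days. Killed on day 11. Bladder homogenized in 10 mM Tris-HCl pH 7.4, 0.25 M sucrose, 1 mM PMSF, 1 µg/ml leupeptin. 25-40 µg protein run by SDS-PAGE, then Western blot, with GAPDH as loading control.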

NBT2 [15] = assay: Induction of GST-alpha protein expression in Nrf gene knockout rat NBT2 cells at 25 uM after 24 hrs Western blot analysis; type: functional, cell-based
Summary of the method: (§5)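 NBT-II cells transfected with Nrf2 stealth RNAi or control RNAi (0.584 nmol per dish, lipofectamine 2000) for 48 h. Then treated with compound at 25 µM or vehicle for 24 h, with 0.1% DMSO final. Lysates analyzed by Western blot for Nrf2, GCL, GST-α, GST-μ and NQO1, with GAPDH as loading control.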

[16] = target: T1, Nuclear factor erythroid 2-related factor 2 (Rattus norvegicus) (UniProt O54968); assay: Induction of Nrf in wild type rat NBT2 cells at 25 uM after 24 hrs Western blot analysis; type: functional, cell-based; summary of the method: as §5
T1 sequence (whole entry): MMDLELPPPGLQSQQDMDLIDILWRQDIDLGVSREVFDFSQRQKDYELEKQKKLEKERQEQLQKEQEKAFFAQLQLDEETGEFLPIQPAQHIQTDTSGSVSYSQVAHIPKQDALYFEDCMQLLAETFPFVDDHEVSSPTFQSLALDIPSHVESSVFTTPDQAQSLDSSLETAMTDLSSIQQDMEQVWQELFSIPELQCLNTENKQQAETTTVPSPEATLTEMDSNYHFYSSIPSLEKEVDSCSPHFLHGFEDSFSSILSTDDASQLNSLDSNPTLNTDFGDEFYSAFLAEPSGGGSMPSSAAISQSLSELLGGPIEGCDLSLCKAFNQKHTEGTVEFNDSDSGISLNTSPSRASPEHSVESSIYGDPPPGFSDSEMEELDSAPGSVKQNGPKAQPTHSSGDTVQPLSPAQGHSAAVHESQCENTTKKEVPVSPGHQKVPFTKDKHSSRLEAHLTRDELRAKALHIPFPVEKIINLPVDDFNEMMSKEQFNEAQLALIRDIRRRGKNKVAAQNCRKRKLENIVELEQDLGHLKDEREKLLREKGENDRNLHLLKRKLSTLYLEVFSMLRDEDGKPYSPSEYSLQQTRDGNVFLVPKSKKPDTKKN

Rattus norvegicus [17] = assay: Ex vivo induction GST-pi protein expression in Sprague-Dawley rat bladder at 7.5 umol/kg/day, po for 10 days measured on day 11 by Western blot analysis; type: functional, organism-based; summary of the method: as §4
[18] = target: T1, Nuclear factor erythroid 2-related factor 2 (Rattus norvegicus); assay: Induction of Nrf-mediated GST-alpha protein expression in wild type rat NBT2 cells at 25 uM after 24 hrs Western blot analysis; type: functional, cell-based; summary of the method: as §5
[19] = target: T1, Nuclear factor erythroid 2-related factor 2 (Rattus norvegicus); assay: Induction of Nrf-mediated GST-mu protein expression in wild type rat NBT2 cells at 25 uM after 24 hrs Western blot analysis; type: functional, cell-based; summary of the method: as §5
NBT2 [20] = assay: Induction of NQO1 protein expression in rat NBT2 cells after 24 hrs by Western blot analysis; type: functional, cell-based; summary of the method: as §3
NBT2 [21] = assay: Induction of GST-pi protein expression in rat NBT2 cells at 25 to 50 uM after 24 hrs by Western blot analysis; type: functional, cell-based; summary of the method: as §3
NBT2 [22] = assay: Induction of NQO1 protein expression in Nrf gene knockout rat NBT2 cells at 25 uM after 24 hrs Western blot analysis; type: functional, cell-based; summary of the method: as §5
NBT2 [23] = assay: Induction of GCL protein expression in Nrf gene knockout rat NBT2 cells at 25 uM after 24 hrs Western blot analysis; type: functional, cell-based; summary of the method: as §5
NBT2 [24] = assay: Induction of GST-mu protein expression in Nrf gene knockout rat NBT2 cells at 25 uM after 24 hrs Western blot analysis; type: functional, cell-based; summary of the method: as §5
NBT2 [25] = assay: Induction of GCL protein expression in rat NBT2 cells at 25 to 50 uM after 24 hrs by Western blot analysis; type: functional, cell-based; summary of the method: as §3
[26] = target: T1, Nuclear factor erythroid 2-related factor 2 (Rattus norvegicus); assay: Induction of Nrf-mediated NQO1 protein expression in wild type rat NBT2 cells at 25 uM after 24 hrs Western blot analysis; type: functional, cell-based; summary of the method: as §5
[27] = target: T1, Nuclear factor erythroid 2-related factor 2 (Rattus norvegicus); assay: Induction of Nrf-mediated GCL protein expression in wild type rat NBT2 cells at 25 uM after 24 hrs Western blot analysis; type: functional, cell-based; summary of the method: as §5
Rattus norvegicus [28] = assay: Ex vivo induction GCL protein expression in Sprague-Dawley rat bladder at 7.5 umol/kg/day, po for 10 days measured on day 11 by Western blot analysis; type: functional, organism-based; summary of the method: as §4
Rattus norvegicus [29] = assay: Ex vivo induction GST-mu protein expression in Sprague-Dawley rat bladder at 7.5 umol/kg/day, po for 10 days measured on day 11 by Western blot analysis; type: functional, organism-based; summary of the method: as §4

## CCOC(=O)c1cc(=S)ss1
Rattus norvegicus [1]
  fold change (FC): 1.09
Rattus norvegicus [2]
  fold change (FC): 1.13

## O=C(O)c1cssc1=S
Rattus norvegicus [1]
  fold change (FC): 2.11
Rattus norvegicus [2]
  fold change (FC): 3.69
[3]
  pKa: 2.8

## CCOC(=O)c1c(N)ssc1=S
Rattus norvegicus [1]
  fold change (FC): 1.25
Rattus norvegicus [2]
  fold change (FC): 2.03

## CCOC(=O)c1cssc1=S
Rattus norvegicus [4]
  fold change (FC): 1.11
Rattus norvegicus [5]
  fold change (FC): 2.15
Rattus norvegicus [1]
  fold change (FC): 2.76
Rattus norvegicus [2]
  fold change (FC): 4.82
Rattus norvegicus [6]
  fold change (FC): 0.98
Rattus norvegicus [7]
  fold change (FC): 1.21
Rattus norvegicus [8]
  fold change (FC): 1.47
Rattus norvegicus [9]
  fold change (FC): 1.04
Rattus norvegicus [10]
  fold change (FC): 1.21
Rattus norvegicus [11]
  fold change (FC): 1.04

## S=c1ssc(S)c1-c1ccccc1
Rattus norvegicus [1]
  fold change (FC): 1.03
Rattus norvegicus [2]
  fold change (FC): 1.11

## CC1Cc2ssc(=S)c2C1 (centres undefined)
Rattus norvegicus [1]
  fold change (FC): 1.31
Rattus norvegicus [2]
  fold change (FC): 1.81

## CCOC(=O)C1Cc2ssc(=S)c2C1 (centres undefined)
Rattus norvegicus [1]
  fold change (FC): 1.11
Rattus norvegicus [2]
  fold change (FC): 1.23

## Oc1ccc(-c2cc(=S)ss2)cc1
Rattus norvegicus [1]
  fold change (FC): 0.95
Rattus norvegicus [2]
  fold change (FC): 1.02

## Cc1ssc(=S)c1C(=O)O
Rattus norvegicus [1]
  fold change (FC): 0.99
Rattus norvegicus [2]
  fold change (FC): 1.1

## CCOC(=O)C1CCc2c1ssc2=S (centres undefined)
NBT2 [12]
  Activity: Dose-dependent effect
Rattus norvegicus [4]
  fold change (FC): 1.2
NBT2 [13]
  Activity: Dose-dependent effect
Rattus norvegicus [14]
  Activity: Active
Rattus norvegicus [5]
  fold change (FC): 1.93
Rattus norvegicus [1]
  fold change (FC): 2.29
NBT2 [15]
  Activity: inactive
[16]
  Activity: Active
Rattus norvegicus [2]
  fold change (FC): 4.47
Rattus norvegicus [17]
  Activity: inactive
[18]
  Activity: Active
Rattus norvegicus [6]
  fold change (FC): 1
[19]
  Activity: Active
NBT2 [20]
  Activity: Dose-dependent effect
NBT2 [21]
  Activity: inactive
NBT2 [22]
  Activity: inactive
NBT2 [23]
  Activity: inactive
Rattus norvegicus [7]
  fold change (FC): 1.53
Rattus norvegicus [8]
  fold change (FC): 1.86
NBT2 [24]
  Activity: inactive
NBT2 [25]
  Activity: Active
[26]
  Activity: Active
Rattus norvegicus [9]
  fold change (FC): 1.17
[27]
  Activity: Active
Rattus norvegicus [28]
  Activity: Active
Rattus norvegicus [10]
  fold change (FC): 1.17
Rattus norvegicus [11]
  fold change (FC): 1.38
Rattus norvegicus [29]
  Activity: Active

## Cc1cc(=S)ss1
Rattus norvegicus [1]
  fold change (FC): 1.08
Rattus norvegicus [2]
  fold change (FC): 1.23

## CC1CCc2c1ssc2=S (centres undefined)
Rattus norvegicus [1]
  fold change (FC): 1.3
Rattus norvegicus [2]
  fold change (FC): 1.91
